# According to ChEMBL document CHEMBL2417469, “Synthesis of novel analogs of 2-pyrazoline obtained from [(7-chloroquinolin-4-yl)amino]chalcones and hydrazine as potential antitumor and antimalarial agents” (Eur J Med Chem, 2013):
# Tests used:
# MDA-MB-468 = test: Cytotoxicity against human MDA-MB-468 cells after 48 hrs by SRB assay; format: functional; details: MDA-MB-468, 48 h
# Procedure, shortened: (§1)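 NCI 60-cell-line screen. Cells preincubated 24 h at 37 °C, 5% CO2; time-zero plates TCA-fixed. Compounds dissolved in DMSO and tested at five concentrations (100, 10, 1.0, 0.1, 0.01 µM) for 48 h continuous exposure. Adherent cells fixed with cold TCA (10% final), then SRB stained; absorbance at 515 nm. GI50, TGI and LC50 calculated from growth relative to time-zero and untreated controls.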
# CAKI-1 = test: Cytotoxicity against human Caki1 cells after 48 hrs by SRB assay; format: functional; details: CAKI-1, 48 h; procedure, shortened: as §1
# COLO 205 = test: Cytotoxicity against human COLO205 cells after 48 hrs by SRB assay; format: functional; details: COLO 205, 48 h; procedure, shortened: as §1
# SK-MEL-5 = test: Cytotoxicity against human SK-MEL-5 cells after 48 hrs by SRB assay; format: functional; details: SK-MEL-5, 48 h; procedure, shortened: as §1
# SF-295 = test: Cytotoxicity against human SF295 cells after 48 hrs by SRB assay; format: functional; details: SF-295, 48 h; procedure, shortened: as §1
# HCT-15 = test: Cytotoxicity against human HCT15 cells after 48 hrs by SRB assay; format: functional; details: HCT-15, 48 h; procedure, shortened: as §1
# BT-549 = test: Cytotoxicity against human BT549 cells after 48 hrs by SRB assay; format: functional; details: BT-549, 48 h; procedure, shortened: as §1
# PC-3 = test: Cytotoxicity against human PC3 cells after 48 hrs by SRB assay; format: functional; details: PC-3, 48 h; procedure, shortened: as §1
# Malme-3M = test: Cytotoxicity against human MALME-3M cells after 48 hrs by SRB assay; format: functional; procedure, shortened: as §1
# Plasmodium falciparum = test: Antimalarial activity against Plasmodium falciparum NF54 infected in human serum after 48 hrs by fluorometric method; format: functional, organism-based
# Procedure, shortened: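 Asynchronous P. falciparum NF54 cultures at 1.5–2% parasitemia, 5% hematocrit in RPMI with 10% human serum; equal volumes of parasite suspension and compound dilutions (from 100 µg/mL stock) incubated 48 h, 37 °C, 90% N2/5% CO2/5% O2. DNA extracted with proteinase K lysis, stained with ethidium bromide; fluorescence-based viability vs compound-free control. IC50 by Probit; triplicate.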
# HT-29 = test: Cytotoxicity against human HT-29 cells after 48 hrs by SRB assay; format: functional; details: HT-29, 48 h; procedure, shortened: as §1
# HCT-116 = test: Cytotoxicity against human HCT116 cells after 48 hrs by SRB assay; format: functional; details: HCT-116, 48 h; procedure, shortened: as §1
# [1] = Toxicity in RBC (unknown origin) assessed as hemolysis after 48 hrs at 20 to 80 ug/ml by spectrophotometry; format: cell-based, Erythrocyte; details: red blood cells (RBC); read-out: Activity
# Procedure, shortened: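 Red blood cells at 5% hematocrit in RPMI 1640 exposed to 20, 40 and 80 µg/mL for 48 h at 37 °C; free hemoglobin read spectrophotometrically at 542 nm.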
# LOX IMVI = test: Cytotoxicity against human LOXIMVI cells after 48 hrs by SRB assay; format: functional; procedure, shortened: as §1
# SK-MEL-28 = test: Cytotoxicity against human SK-MEL-28 cells after 48 hrs by SRB assay; format: functional; details: SK-MEL-28, 48 h; procedure, shortened: as §1
# OVCAR-8 = test: Cytotoxicity against human OVCAR8 cells after 48 hrs by SRB assay; format: functional; details: OVCAR-8, 48 h; procedure, shortened: as §1
# NCI-H322M = test: Cytotoxicity against human NCI-H322M cells after 48 hrs by SRB assay; format: functional; procedure, shortened: as §1
# IGROV-1 = test: Cytotoxicity against human IGROV1 cells after 48 hrs by SRB assay; format: functional; details: IGROV-1, 48 h; procedure, shortened: as §1
# MOLT-4 = test: Cytotoxicity against human MOLT4 cells after 48 hrs by SRB assay; format: functional; details: MOLT-4, 48 h; procedure, shortened: as §1
# U-251 = test: Cytotoxicity against human U251 cells after 48 hrs by SRB assay; format: functional; details: U-251, 48 h
# Procedure, shortened: (§2)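 NCI 60-cell screen. Cells grew 24 h (37 °C, 5% CO2) before compound was added. Compounds were in DMSO and diluted in medium with gentamicin, then tested at five levels (100, 10, 1.0, 0.1, 0.01 µM) with 48 h continuous exposure. Adherent cells were fixed with TCA (10% final) and stained with 0.4% SRB, absorbance read at 515 nm. A time-zero plate was included. LC50 is the concentration giving 50% loss of protein relative to time zero.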
# KM12 = test: Cytotoxicity against human KM12 cells after 48 hrs by SRB assay; format: functional; details: KM12, 48 h; procedure, shortened: as §1
# 786-0 = test: Cytotoxicity against human 786-0 cells after 48 hrs by SRB assay; format: functional; details: 786-0, 48 h; procedure, shortened: as §1
# M14 = test: Cytotoxicity against human M14 cells after 48 hrs by SRB assay; format: functional; details: M14, 48 h; procedure, shortened: as §1
# A498 = test: Cytotoxicity against human A498 cells after 48 hrs by SRB assay; format: functional; details: A498, 48 h; procedure, shortened: as §1
# NCI/ADR-RES = test: Cytotoxicity against human NCI/ADR-RES cells after 48 hrs by SRB assay; format: functional; procedure, shortened: as §1
# SK-OV-3 = test: Cytotoxicity against human SKOV3 cells after 48 hrs by SRB assay; format: functional; details: SK-OV-3, 48 h; procedure, shortened: as §1
# SR = test: Cytotoxicity against human SR cells after 48 hrs by SRB assay; format: functional; procedure, shortened: as §2
# [2] = read-out: LC50 (the source's name)
structure (smiles),measurement,setting,value
CC(=O)N1N=C(c2ccc(Nc3ccnc4cc(Cl)ccc34)cc2)CC1c1ccc(Cl)cc1 (stereo unspecified),GI50,MDA-MB-468,2.41 µM
same,LC50,MDA-MB-468,> 100 µM
same,GI50,CAKI-1,> 100 µM
same,LC50,CAKI-1,> 100 µM
same,GI50,COLO 205,5.93 µM
same,LC50,COLO 205,> 100 µM
same,GI50,SK-MEL-5,2.2 µM
same,LC50 (concentration killing 50% of cells present at time zero),SK-MEL-5,> 100 µM
same,GI50,SF-295,3.58 µM
same,LC50,SF-295,> 100 µM
same,GI50,HCT-15,3.33 µM
same,LC50 (concentration killing 50% of cells relative to time zero),HCT-15,> 100 µM
same,GI50,BT-549,5.4 µM
same,LC50 (50% net cell kill vs time zero),BT-549,> 100 µM
same,GI50,PC-3,3.02 µM
same,LC50,PC-3,> 100 µM
same,LC50,Malme-3M,> 100 µM
same,IC50,Plasmodium falciparum,54.6 mg/L
same,GI50,HT-29,5.4 µM
same,LC50,HT-29,> 100 µM
same,GI50,HCT-116,38.8 µM
same,LC50,HCT-116,> 100 µM
same,hemolysis at 48 h,[1],3.4%
same,GI50,LOX IMVI,3.15 µM
same,LC50,LOX IMVI,> 100 µM
same,GI50,SK-MEL-28,4.88 µM
same,CC50,SK-MEL-28; [2],> 100 µM
same,GI50,OVCAR-8,> 100 µM
same,LC50 (50% net cell kill),OVCAR-8,> 100 µM
same,GI50,NCI-H322M,> 100 µM
same,LC50 (50% lethal concentration),NCI-H322M,> 100 µM
same,GI50,IGROV-1,> 100 µM
same,LC50 (concentration killing 50% of cells relative to time zero),IGROV-1,> 100 µM
same,GI50,MOLT-4,2.42 µM
same,LC50,MOLT-4,> 100 µM
same,GI50,U-251,> 100 µM
same,CC50,U-251; [2],> 100 µM
same,GI50,KM12,6.59 µM
same,LC50 (concentration killing 50% of cells),KM12,> 100 µM
same,GI50,786-0,> 100 µM
same,LC50,786-0,> 100 µM
same,GI50,M14,5.24 µM
same,CC50,M14; [2],> 100 µM
same,GI50,A498,> 100 µM
same,CC50,A498; [2],> 100 µM
same,GI50,NCI/ADR-RES,3.04 µM
same,CC50,NCI/ADR-RES; [2],> 100 µM
same,GI50,SK-OV-3,> 100 µM
same,LC50 (concentration killing 50% of cells),SK-OV-3,> 100 µM
same,GI50,SR,0.61 µM
same,LC50,SR,> 100 µM
